Test system: HEK-293T
Assay: Multiplex assay against HEK293T;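 for Population Tubulin-Different-Phenotype (%): share of the cells with healthy nuclei that show this phenotype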
Type: toxicity, cell-based
Conditions: human
In short: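 Tubulin, mitochondrial-mass and membrane-permeability phenotypes are per cents of healthy-nucleus cells. Cells were gated by CellPathfinder machine learning into Hoechst high-intensity objects or normal cells, normal cells into healthy, pyknosed or fragmented nuclei, and pyknosed cells into mitotic or apoptotic. Before that, live cells stained at seeding with Hoechst33342, BioTracker Green Microtubule Cytoskeleton Dye, MitoTracker Red and Annexin V Alexa Fluor 680 were imaged on a CQ1 microscope at 37°C and 5% CO2 after compound addition.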

[1] = 12 h, 1 µM, compound concentration 1 uM, replicate 1
[2] = 12 h, 1 µM, compound concentration 1 uM, replicate 2
[3] = 12 h, 10 µM, compound concentration 10 uM, replicate 1
[4] = 12 h, 10 µM, compound concentration 10 uM, replicate 2
[5] = 24 h, 1 µM, compound concentration 1 uM, replicate 1
[6] = 24 h, 1 µM, compound concentration 1 uM, replicate 2
[7] = 24 h, 10 µM, compound concentration 10 uM, replicate 1
[8] = 24 h, 10 µM, compound concentration 10 uM, replicate 2
[9] = 48 h, 1 µM, compound concentration 1 uM, replicate 1
[10] = 48 h, 1 µM, compound concentration 1 uM, replicate 2
[11] = 48 h, 10 µM, compound concentration 10 uM, replicate 1
[12] = 48 h, 10 µM, compound concentration 10 uM, replicate 2

CCc1cc2c(cc1CC)CC(NC[C@H](O)c1ccc(O)c3[nH]c(=O)ccc13)C2 [INDACATEROL]
Population Apoptotic (%) [1]: 48%
Population Fragmented Nuclei (%) [1]: 10%
Population Healthy Nuclei (%) [1]: 47%
Population Hoechst High Intensity Objects (%) [1]: 16%
Population Membrane Permeable-Phenotype (%) [1]: 4%
Population Mitochondria Different-Phenotype (%) [1]: 74%
Population Mitotic Cells (%) [1]: 51%
Population Normal (%) [1]: 83%
Population Pyknosed Nuclei (%) [1]: 42%
Population Tubulin-Different-Phenotype (%) [1]: 53%
Total Cell Count [1]: 240
Population Apoptotic (%) [2]: 6%
Population Fragmented Nuclei (%) [2]: 8%
Population Healthy Nuclei (%) [2]: 36%
Population Hoechst High Intensity Objects (%) [2]: 3%
Population Membrane Permeable-Phenotype (%) [2]: 10%
Population Mitochondria Different-Phenotype (%) [2]: 50%
Population Mitotic Cells (%) [2]: 93%
Population Normal (%) [2]: 96%
Population Pyknosed Nuclei (%) [2]: 55%
Population Tubulin-Different-Phenotype (%) [2]: 51%
Total Cell Count [2]: 228
Population Apoptotic (%) [3]: 93%
Population Fragmented Nuclei (%) [3]: 19%
Population Healthy Nuclei (%) [3]: 12%
Population Hoechst High Intensity Objects (%) [3]: 30%
Population Membrane Permeable-Phenotype (%) [3]: 0%
Population Mitochondria Different-Phenotype (%) [3]: 61%
Population Mitotic Cells (%) [3]: 6%
Population Normal (%) [3]: 69%
Population Pyknosed Nuclei (%) [3]: 67%
Population Tubulin-Different-Phenotype (%) [3]: 61%
Total Cell Count [3]: 204
Population Apoptotic (%) [4]: 82%
Population Fragmented Nuclei (%) [4]: 8%
Population Healthy Nuclei (%) [4]: 17%
Population Hoechst High Intensity Objects (%) [4]: 12%
Population Membrane Permeable-Phenotype (%) [4]: 3%
Population Mitochondria Different-Phenotype (%) [4]: 90%
Population Mitotic Cells (%) [4]: 17%
Population Normal (%) [4]: 87%
Population Pyknosed Nuclei (%) [4]: 74%
Population Tubulin-Different-Phenotype (%) [4]: 87%
Total Cell Count [4]: 215
Population Apoptotic (%) [5]: 48%
Population Fragmented Nuclei (%) [5]: 10%
Population Healthy Nuclei (%) [5]: 57%
Population Hoechst High Intensity Objects (%) [5]: 16%
Population Membrane Permeable-Phenotype (%) [5]: 4%
Population Mitochondria Different-Phenotype (%) [5]: 70%
Population Mitotic Cells (%) [5]: 52%
Population Normal (%) [5]: 83%
Population Pyknosed Nuclei (%) [5]: 32%
Population Tubulin-Different-Phenotype (%) [5]: 43%
Total Cell Count [5]: 279
Population Apoptotic (%) [6]: 22%
Population Fragmented Nuclei (%) [6]: 7%
Population Healthy Nuclei (%) [6]: 55%
Population Hoechst High Intensity Objects (%) [6]: 2%
Population Membrane Permeable-Phenotype (%) [6]: 3%
Population Mitochondria Different-Phenotype (%) [6]: 42%
Population Mitotic Cells (%) [6]: 77%
Population Normal (%) [6]: 97%
Population Pyknosed Nuclei (%) [6]: 37%
Population Tubulin-Different-Phenotype (%) [6]: 55%
Total Cell Count [6]: 282
Population Apoptotic (%) [7]: 98%
Population Fragmented Nuclei (%) [7]: 22%
Population Healthy Nuclei (%) [7]: 11%
Population Hoechst High Intensity Objects (%) [7]: 33%
Population Membrane Permeable-Phenotype (%) [7]: 6%
Population Mitochondria Different-Phenotype (%) [7]: 50%
Population Mitotic Cells (%) [7]: 1%
Population Normal (%) [7]: 66%
Population Pyknosed Nuclei (%) [7]: 65%
Population Tubulin-Different-Phenotype (%) [7]: 50%
Total Cell Count [7]: 213
Population Apoptotic (%) [8]: 95%
Population Fragmented Nuclei (%) [8]: 5%
Population Healthy Nuclei (%) [8]: 20%
Population Hoechst High Intensity Objects (%) [8]: 15%
Population Membrane Permeable-Phenotype (%) [8]: 2%
Population Mitochondria Different-Phenotype (%) [8]: 97%
Population Mitotic Cells (%) [8]: 4%
Population Normal (%) [8]: 84%
Population Pyknosed Nuclei (%) [8]: 74%
Population Tubulin-Different-Phenotype (%) [8]: 89%
Total Cell Count [8]: 219
Population Apoptotic (%) [9]: 43%
Population Fragmented Nuclei (%) [9]: 12%
Population Healthy Nuclei (%) [9]: 72%
Population Hoechst High Intensity Objects (%) [9]: 9%
Population Membrane Permeable-Phenotype (%) [9]: 0%
Population Mitochondria Different-Phenotype (%) [9]: 45%
Population Mitotic Cells (%) [9]: 56%
Population Normal (%) [9]: 90%
Population Pyknosed Nuclei (%) [9]: 14%
Population Tubulin-Different-Phenotype (%) [9]: 33%
Total Cell Count [9]: 393
Population Apoptotic (%) [10]: 22%
Population Fragmented Nuclei (%) [10]: 7%
Population Healthy Nuclei (%) [10]: 73%
Population Hoechst High Intensity Objects (%) [10]: 7%
Population Membrane Permeable-Phenotype (%) [10]: 5%
Population Mitochondria Different-Phenotype (%) [10]: 17%
Population Mitotic Cells (%) [10]: 77%
Population Normal (%) [10]: 92%
Population Pyknosed Nuclei (%) [10]: 18%
Population Tubulin-Different-Phenotype (%) [10]: 49%
Total Cell Count [10]: 448
Population Apoptotic (%) [11]: 91%
Population Fragmented Nuclei (%) [11]: 29%
Population Healthy Nuclei (%) [11]: 2%
Population Hoechst High Intensity Objects (%) [11]: 35%
Population Membrane Permeable-Phenotype (%) [11]: 25%
Population Mitochondria Different-Phenotype (%) [11]: 25%
Population Mitotic Cells (%) [11]: 8%
Population Normal (%) [11]: 64%
Population Pyknosed Nuclei (%) [11]: 67%
Population Tubulin-Different-Phenotype (%) [11]: 0%
Total Cell Count [11]: 209
Population Apoptotic (%) [12]: 98%
Population Fragmented Nuclei (%) [12]: 9%
Population Healthy Nuclei (%) [12]: 17%
Population Hoechst High Intensity Objects (%) [12]: 17%
Population Membrane Permeable-Phenotype (%) [12]: 6%
Population Mitochondria Different-Phenotype (%) [12]: 96%
Population Mitotic Cells (%) [12]: 1%
Population Normal (%) [12]: 82%
Population Pyknosed Nuclei (%) [12]: 73%
Population Tubulin-Different-Phenotype (%) [12]: 96%
Total Cell Count [12]: 214

From ChEMBL document CHEMBL4689842, “EUbOPEN Chemogenomics Library wave 1” (2021)
